Assay outcomes deposited in PubChem by Johns Hopkins Ion Channel Center.
KCNK9 block: inhibitors of human KCNK9 two-pore domain potassium channel | Q9NPC2 | HEK293 KCNK9, FluxOR thallium flux fluorescence; active compounds read low | B-score at 10 µM | 310,000 tested, 1.2% active | AID 488922;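 active = ratio B-score over 3 SD below the library mean, with starting fluorescence within 5 SD of its mean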;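 note: negative B-score means less thallium flux so channel inhibition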
Kir21 inh: inhibitors of mouse Kir2.1 inward-rectifier potassium channel; HEK293-Kir2.1, FluxOR thallium flux fluorescence; active compounds read low; B-score at 10 µM; AID 1672; 310,000 tested, 0.85% active; P35561;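 active = fluorescence ratio B-score at or below minus 3 SD of library scores, with starting-brightness B-score within 2 SD, cut at about -4.2 in these data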;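 note: channel flux triggered by added potassium and thallium sulfate stimulus; B-score of peak minus minimum fluorescence over baseline after thallium stimulus; more negative B-score means stronger Kir2.1 block with less thallium influx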
KCNQ1 inh: blocks the human KCNQ1 potassium channel. CHO-K1 KCNQ1, FluxOR thallium flux fluorescence; active compounds read high. P51787. 310,000 tested, 1.3% active. B-score at 10 µM;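 active = compounds whose thallium flux B-score, printed positive for inhibition, exceeds three library SD while starting fluorescence stays within three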;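 note: channel opened by potassium depolarization with thallium stimulus after 20 min compound exposure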
Target sequence (P51787 whole entry, looked up): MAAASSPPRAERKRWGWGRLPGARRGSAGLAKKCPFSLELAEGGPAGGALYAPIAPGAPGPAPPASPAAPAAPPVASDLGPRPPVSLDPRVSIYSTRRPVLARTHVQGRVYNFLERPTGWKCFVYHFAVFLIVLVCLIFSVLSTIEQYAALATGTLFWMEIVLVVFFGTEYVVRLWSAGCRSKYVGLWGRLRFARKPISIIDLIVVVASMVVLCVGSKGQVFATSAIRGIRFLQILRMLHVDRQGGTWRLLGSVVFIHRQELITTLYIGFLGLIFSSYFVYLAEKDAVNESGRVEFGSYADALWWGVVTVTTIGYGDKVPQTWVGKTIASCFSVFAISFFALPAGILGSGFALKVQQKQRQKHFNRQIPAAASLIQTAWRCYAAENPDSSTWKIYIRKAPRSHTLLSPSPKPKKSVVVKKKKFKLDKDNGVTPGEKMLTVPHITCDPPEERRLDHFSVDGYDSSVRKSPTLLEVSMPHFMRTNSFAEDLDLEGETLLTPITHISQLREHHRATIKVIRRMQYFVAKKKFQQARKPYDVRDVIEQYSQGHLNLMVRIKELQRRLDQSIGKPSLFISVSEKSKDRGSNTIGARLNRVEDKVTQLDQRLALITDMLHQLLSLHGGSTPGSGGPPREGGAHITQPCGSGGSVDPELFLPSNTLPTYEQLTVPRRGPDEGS
KCNQ1 pot: potentiators or activators of human KCNQ1 potassium channel; P51787; CHO-K1 KCNQ1, thallium flux FluxOR fluorescence; active compounds read high; B-score at 10 µM; 310,000 tested, 0.35% active;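 active = fluorescence ratio B-score, a plate-corrected score, at least three library SD, with initial intensity B-score within 5 SD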
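Material: CHO-K1 cells stably expressing KCNQ1. Medium: assay buffer for compound exposure, DMSO matched across wells. Reagent: K+/Tl+ depolarizing stimulus. Compound dosing: single-concentration screen. Times: 37 °C overnight plating, 90-min dark dye load, 20-min compound pretreatment. Technique: FluxOR Tl+ flux fluorescence.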
hERG rescue: shields human hERG channel from block by proarrhythmic agents. CHO-hERG, FluxOR thallium flux, dofetilide IC70 present. activation (rescue from dofetilide block), less the hit threshold, % at 10 µM. 310,000 tested, 0.51% active;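 active = activation above the mean of controls blocked by dofetilide plus 5 SD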;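 note: thallium influx through hERG after potassium depolarization seen as dye fluorescence rise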
KCNK3 block: human KCNK3 channel inhibition, primary screen; O14649; CHO-KCNK3 thallium flux, FluxOR fluorescence; active compounds read low; B-score at 10 µM; 340,000 tested, 0.84% active; AID 602410;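 active = B-score under library mean minus 4 SD, starting fluorescence ratio at most library mean plus 5 SD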;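 note: more negative B-score means stronger inhibition of thallium flux through KCNK3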
KCNK9 block conf: human KCNK9 inhibitor confirmation; 4,900 tested, 43% active; HEK293 KCNK9 cells, FluxOR thallium flux fluorescence; inhibition, % at 10 µM; shares compounds with KCNK9 block;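 active = thallium signal inhibited by more than 5 SD of the compound-free buffer control wells, on both duplicate plates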
Kir21 sel: mouse Kir2.1 off-target activity of KCNK9 modulators | shares compounds with KCNK9 block | Kir2.1 cells, FluxOR thallium flux fluorescence | inhibition, % at 10 µM | 4,900 tested, 4% active;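 active = thallium signal drop more than 5 SD beyond the mean of the no-compound control wells, seen in both duplicate plates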;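 note: signal is fluorescence rise after thallium addition divided by baseline fluorescence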
KCNK9 uninduced: second check of KCNK9 modulator effects in non-induced HEK293 cells. shares compounds with KCNK9 block. FluxOR thallium flux. inhibition, % at 10 µM. 4,900 tested, 40% active;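 active = thallium signal drop beyond 5 SD of the untreated control mean, on both duplicate plates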
KCNK3 inh conf: confirmation of human KCNK3 two-pore domain potassium channel inhibitors; CHO-KCNK3 thallium flux, FluxOR fluorescence; 0% buffer, 100% carvedilol maximal block; 2,400 tested, 99% active; ratio percent of control, % at 10 µM; AID 651638; shares compounds with KCNK3 block;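 active = ratio percent of control, averaged over triplicates, above buffer control mean plus 5 SD, cut at about 64% in these data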;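 note: ratio is the fluorescence rise from min to max over baseline after thallium stimulus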
KCNK3 noninduced: activity in cells without induced KCNK3 expression. 2,400 tested, 40% active. thallium flux ratio (lower = more inhibition) at 10 µM. non-induced KCNK3 parental cells, FluxOR thallium flux; active compounds read low. AID 651747. shares compounds with KCNK3 block;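 active = thallium flux ratio, averaged over three wells, more than 5 SD below the buffer control mean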;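 note: host cells are CHO cells without KCNK3 induction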
Hits are given with their value; 0 = inactive; - = no result shown; ! = a repeat was not active. Only some compounds are listed: those with a hit (about 3.7% of all), similar ones and a draw of the others.

SMILES	KCNK9 block	Kir21 inh	KCNQ1 inh	KCNQ1 pot	hERG rescue	KCNK3 block	KCNK9 block conf	Kir21 sel	KCNK9 uninduced	KCNK3 inh conf	KCNK3 noninduced
CCOc1ccc2nc(SCC(=O)NC(=O)NCc3ccco3)[nH]c2c1	0	0	0	0	0	0	0	0	0	-	-
O=C(Nc1ccccc1N1CCN(c2ccc(F)cc2)CC1)c1ccccc1	-10	0	0	0	0	-14	0	0	29%	125	0.15
CC(C)c1ccc(NC(=O)c2ccccc2NC(=O)C2CCCCC2C(=O)O)cc1 (stereo unspecified)	0	0	0	0	0	0	-	-	-	-	-
O=S1(=O)C=C(Oc2ccc3ccccc3c2)c2ccccc21	-9.6	0	0	0	0	-9.7	40%	0	42%	107	0
COc1ccccc1NC(=O)CC(c1ccc(F)cc1)c1ccco1 (stereo unspecified)	-10	0	0	0	0	0	36%	0	30%	121	0.15
CC(C)C1OC(c2cccc(NC(=O)c3cccs3)c2)OCC1(C)C (stereo unspecified)	-8.5	0	0	0	0	-9.5	50%	0	44%	114	0.16
CCN(CC(=O)Nc1ccc(NC(C)=O)cc1)C(=O)CCCc1nc2ccccc2s1	-	-	-	-	-	0	-	-	-	-	-
CC(C)CN(CC(C)C)C1=N/C(=C\c2ccco2)C(=O)N1c1ccccc1	-9.8	0	0	0	0	-9.2	56%	0	46%	125	0
COc1ccc2ccc(=O)oc2c1CC=C(C)C	-15	0	0	0	0	-12	72%	0	38%	104	0
CCC(=O)Nc1cccc(C(=O)/C=C/c2cc(Br)ccc2OC)c1	-10	0	0	0	0	-9.3	38%	0	30%	138	0
COc1ccccc1C(=O)Nc1cccc(NC(=O)c2ccccc2C)c1	-9.1	0	0	0	0	-12	54%	0	30%	84	0
Cc1ccc(Cl)cc1N1CCN(C2CCCCC2NS(=O)(=O)c2ccccc2)CC1 (stereo unspecified)	-17	0	0	0	0	-9.3	54%	0	43%	112	0.14
O=C(CN(C(=O)c1ccccc1Cl)C1CCCCC1)Nc1ccc(Cl)c([N+](=O)[O-])c1	-11	0	8	0	0	0	36%	0	29%	98	0.16
Cc1cccc(NC(=S)N/N=C/c2cccn2Cc2ccc(F)cc2)c1	-14	0	0	0	0	-9.3	60%	0	0	63	0
O=C(CC(c1ccc(F)cc1)c1ccco1)Nc1nccs1 (stereo unspecified)	-8.1	0	0	0	0	-11	32%	0	34%	110	0.16
Cn1c(/C=C/c2ccc(Br)cc2)c([N+](=O)[O-])c(=O)n(C)c1=O	0	0	0	0	0	0	-	-	-	-	-
O=c1ccc2ccc(OCCOc3cccc(Cl)c3)cc2o1	-9.5	0	0	0	0	0	32%	0	42%	100	0
CCOC(=O)C1(Cc2ccccc2)CCN(Cc2cccn2-c2nccs2)CC1	0	0	0	0	0	0	0	0	0	-	-
COc1ccc(C2c3[nH]c4ccccc4c3CCN2Cc2ccoc2)c(F)c1 (stereo unspecified)	0	0	0	0	0	0	0	0	0	-	-
Cc1ccc(N(CC(=O)Nc2ccccc2-c2ccccc2)S(=O)(=O)c2ccccc2)c(C)c1	0	0	0	0	0	0	-	-	-	-	-
Cc1cccc(OCCCn2c(=O)sc3ccccc32)c1	0	0	0	0	0	0	-	-	-	-	-
CCC1=NN2C(=N)/C(=C\c3cccn3-c3ccc(Cl)cc3)C(=O)N=C2S1	0	0	0	0	0	0	0	0	0	-	-
CC1CCC(C(C)C)C(OC(=O)Cn2c(-c3ccc(Cl)cc3)[n+](C)c3ccccc32)C1 (stereo unspecified)	-12	-15	10	0	0	-11	66%	80%	0	119	0
CC1CCC(C(C)C)C(OC(=O)Cn2c(-c3ccc(Br)cc3)[n+](C)c3ccccc32)C1 (stereo unspecified)	-13!	-15	10	0	0	-16	66%	82%	0	132	0
CCOC(=O)C1CCN(S(=O)(=O)c2cc(Br)cc3c2N(C(C)=O)C(C)C3)CC1 (stereo unspecified)	0	0	0	0	0	0	-	-	-	-	-
SMILES	KCNK9 block	Kir21 inh	KCNQ1 inh	KCNQ1 pot	hERG rescue	KCNK3 block	KCNK9 block conf	Kir21 sel	KCNK9 uninduced	KCNK3 inh conf	KCNK3 noninduced
CCc1cccc(CC)c1NC(=S)NCC(c1cccnc1)N1CCOCC1 (stereo unspecified)	0	0	0	0	0	0	-	-	-	-	-
Cc1ccc(CN2CCCN(Cc3cc(C)ccc3C)S2(=O)=O)cc1	-16	0	0	0	0	-9.8	62%	0	37%	0	0
C=CCOc1c(CCC)cc(CCC)cc1C(N)=O	-9.4	0	0	0	0	-9.8	60%	0	32%	119	0.15
O=C(OCCN(C1=NS(=O)(=O)c2ccccc21)c1ccccc1Cl)c1ccc(Cl)cc1	-8.1	0	0	0	0	0	30%	0	30%	-	-
CCCCNC(=S)N/N=C/C1=CCC2CC1C2(C)C (stereo unspecified)	0	0	0	0	0	0	0	0	0	-	-
CC(C)(C)c1cc(C(=O)NNc2cccc(Cl)c2)n(Cc2ccccc2)n1	-15	0	10	0	0	-12	64%	0	48%	123	0
O=c1[nH]c(SCc2ccccc2)nc2[nH]ncc12	0	0	0	0	0	0	-	-	-	-	-
Cc1ccc2cc(C)c(N3CCN(c4ccccn4)CC3)nc2c1	0	0	0	0	0	0	0	0	26%	-	-
CC(C)(C)c1ccc(C(=O)NCC2CCCN2S(=O)(=O)c2ccccc2)cc1 (stereo unspecified)	0	0	0	0	0	0	0	0	0	-	-
O=C(Nc1ccc(Cl)cc1Cl)c1ccc2ncsc2c1	0	0	0	0	0	0	-	-	-	-	-
Cc1cscc1NC(=O)/C=C/C(=O)O	0	0	0	0	0	0	-	-	-	-	-
COc1cccc(CN2CCN(Cc3ccccc3C(F)(F)F)CC2)c1	0	0	0	0	0	0	0	0	0	-	-
